# Assay outcomes: PubChem BioAssay, several laboratories
# Yeast growth inh – growth inhibitors of yeast BB579 in restrictive medium, primary screen, yeast lifespan-shortening project, S. cerevisiae; OD615, 48 h; hit rate 0.51% among 140,000; inhibition, % at 10 µM; AID 804, 2007;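 active = inhibition above a set limit, 3 SD over the mean compound inhibition, cut at about 44% in these data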
#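 Detection: OD615 turbidity measurement; Material: Saccharomyces cerevisiae DeaD strain BB579, replicative lifespan model yeast; Timing: 48 h exposure, 30 °C; Doses: single 10 µM dose; Medium: CSMM-D restrictive synthetic medium containing dextrose (glucose); Controls: amphotericin B at 10 µg/mL as positive control.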
# Yeast lifespan up – compounds extending yeast replicative lifespan, primary screen, S. cerevisiae, OD615; S. cerevisiae growth with nicotinamide; deaD strain in restrictive glucose medium; inhibition of the nicotinamide effect, % at 10 µM; hit rate 0.68% among 130,000; AID 775, 2007;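 active = inhibition above a set limit, placed 3 SD over the median of all compounds, cut at about 26% in these data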
#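 Measured by: optical density (absorbance) at 615 nm; System: modified budding yeast, DeaD strain; Medium: restrictive CSMM-D dextrose medium; Timing: 4 h preincubation then 48 h treatment at 30 °C.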
# Phagocytosis inh – inhibitors of macrophage phagocytosis, primary screen, imaging, J774A.1 cells, IgG beads; J774A.1 macrophage IgG-bead phagocytosis; inhibition, % at 5 µM; hit rate 0.07% among 110,000;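 active = inhibition above the mean of the plate negative controls plus 5 SD, cut at about 13% in these data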;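 also: phagocytic index as fraction of beads internalized from green versus red external bead signal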
# Measles CPE – compounds protecting cells from measles virus cytopathic effect, primary screen, measles RdRp inhibitor project, single point, MLSMR library, absorbance | Measles virus-infected cells, CPE protection | protection (pct of control), % at 4 µM | hit rate 1.5% among 140,000 | AID 841, 2007; in the data active = protection mostly above about 24%, no sharp cut-off; inactive = mostly below about 26%
# RAM network inh – inhibitors of the yeast RAM network, primary screen, dse1pr::URA3 reporter, 5-FOA selection; S. cerevisiae dse1pr::URA3 reporter, 5-FOA growth OD615, 2 d; analog-sensitive cbk1-as2 kinase mutant strain; inhibition, % at 50 µM; hit rate 1.8% among 190,000; AID 868, 2007;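 active = inhibition above a set limit, 3 SD over mean compound inhibition, cut at about 8.4% in these data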;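 also: inhibition rescues growth on 5-FOA so higher OD means more RAM inhibition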
# Numbers stand for hits; 0 = inactive; - = not tested or not shown. Hits are enriched below; roughly 3.6% of the tested compounds scored in any of these assays.
SMILES,Yeast growth inh,Yeast lifespan up,Phagocytosis inh,Measles CPE,RAM network inh
Cc1ccc(N=Cc2c(O)ccc3ccccc23)cc1F,0,36,0,0,0
COc1ccc(OCCNc2cc(N3CCCCC3)ccc2[N+](=O)[O-])cc1,0,0,-,0,11
COc1ccccc1C(=O)NNC(=O)c1ccc(NC(=O)C(C)C)cc1,-,-,-,-,0
C=C(C)COc1ccc(-c2[nH]ncc2Oc2ccccc2OC)c(O)c1,79,0,0,0,0
O=C(O/N=C\c1ccc(N2CCCCC2)c([N+](=O)[O-])c1)c1ccc(Cl)cc1Cl,0,0,-,0,10.3
Cc1cccc(OCc2nnc(SCC(=O)OC3CCCCC3)o2)c1,0,0,0,0,10.2
Cc1nc(N)nc(N)c1/C=C/C(C)(C)c1ccc(Cl)cc1,-,-,-,-,0
CCCNC(=O)C(=O)N/N=C/c1cccs1,0,0,0,50.1,0
Cc1ccc(S(=O)(=O)O/N=C2\CCCc3ccccc32)cc1,0,0,0,0,0
O=C(N/C(=C/c1ccc(Br)cc1)C(=O)N1CCCC1=O)c1ccco1,-,-,-,-,0
Cc1ccc(S(=O)(=O)N2CCC(=O)N(C(CO)Cc3ccccc3)CC2)cc1 (stereo not given),0,0,-,0,0
Cn1nccc1C(=O)Oc1cccc(/C=N/NC(=O)c2ccccc2O)c1,-,-,-,-,0
COc1cc(OC)cc(C(=O)NNC(=O)CCc2ccccc2)c1,-,-,-,-,0
COc1ccc2oc(=O)c(/C(C)=N/NC(=O)c3ccncc3)cc2c1,0,0,0,0,0
COc1ccc2c(c1)N(S(=O)(=O)c1ccccc1)CCC2=O,0,0,0,0,0
CCOc1ccc(NS(=O)(=O)c2ccc3ncsc3c2)cc1,-,-,-,-,0
O=c1c(-c2ccc(Cl)cc2)[n+]([O-])c2ccccc2n1OCc1ccccn1,0,45,-,0,0
CC1=NN(c2ccc(C(F)(F)F)cn2)C(=O)C1,0,58,-,0,0
COc1ccc2c(c1)C1CC(C)(NC(=O)C1C(=O)c1ccccc1)O2 (stereo not given),0,0,0,0,0
O=C1c2ccccc2C(=O)C12OC2c1ccc(Cl)cc1 (stereo not given),0,0,0,0,0
COc1ccc(-c2nnc(SCC(=O)Nc3ccc(Cl)cc3)n2C)cc1,0,0,-,0,0
CCCCOCCCNC(=O)c1ccc(NC(C)=O)cc1,0,0,0,0,9.3
Cc1ccccc1-n1nnnc1SCc1csc(-c2ccccc2)n1,0,0,0,0,8.7
Cc1ccc(-n2nnnc2SCCNS(=O)(=O)c2ccccc2)cc1C,0,0,0,0,9.9
COc1ccc(C(=O)/C=C/c2cccs2)c(OC(=O)c2cccc([N+](=O)[O-])c2)c1,0,0,0,0,9.3
SMILES,Yeast growth inh,Yeast lifespan up,Phagocytosis inh,Measles CPE,RAM network inh
COc1ccc(CN(C(=O)CSc2nnc(-c3c[nH]c4ccccc34)o2)c2ccc(F)cc2)cc1OC,0,-,-,0,9.9
CC(=O)Cn1ncc(Br)c(Br)c1=O,-,-,-,-,9.9
CCCn1c(SCC(=O)Nc2cc(S(=O)(=O)N3CCOCC3)ccc2OC)n[nH]c1=O,0,0,0,50,0
COc1ccc(Cl)cc1NC(=S)NN1CCOCC1,-,-,-,-,0
COc1cc(OC)cc(C(=O)N[C@H](C(=O)NCc2ccco2)C(C)C)c1,-,-,-,-,0
Cc1cc(C)nc(SCC(=O)Nc2ccc(Br)cn2)n1,0,0,0,18,0
O=C(OCn1ncc(Br)c(Br)c1=O)c1c(F)cccc1F,0,0,0,0,0
CCC(=C(c1ccc(OC)cc1)c1ccc(OC)cc1)c1cn(CC(O)CN2CCN(C)CC2)c2ccccc12 (stereo not given),94.9,0,0,0,0
COc1ccc(OCCNc2cc(N3CCOCC3)ccc2[N+](=O)[O-])cc1,0,0,0,0,0
CC1Cc2ccccc2N1C1=CC(=O)CCC1 (stereo not given),-,-,-,-,0
CCCCCCCCC[n+]1cccc2c3ccccc3ccc21,0,0,0,29,0
N#Cc1cc(-c2ccccc2)cn(Cc2c(Cl)cccc2Cl)c1=O,0,0,0,53,0
O=C(Nc1cccc2ccccc12)c1ccc(OC(=S)N2CCOCC2)cc1,0,0,0,109,0
CC1(C)N([O-])C2=C(c3ccccc3C2=O)[N+](=O)C1(C)C,0,52.5,0,0,0
NC(=S)Cc1nc2n(n1)Cc1ccccc1-2,0,0,0,50,0
Cc1noc(C)c1S(=O)(=O)N1CCC(C(=O)N2CCN(C3CCCC3)CC2)CC1,0,0,-,43,0
Cn1c2ccccc2c(=O)n2c(=O)c3ccccc3cc12,47,0,0,0,0
ClC(Cl)(c1nnnn1-c1ccccc1)c1nnnn1-c1ccccc1,0,50,0,0,0
CCC(=O)NC(=S)N1CCN(c2ccc([N+](=O)[O-])cc2Cl)CC1,0,0,-,29,0
CC(C)Cn1cc(C(=O)N2CCC(C)CC2)c2c3ccccc3n(C)c2c1=O,-,-,-,-,0
Cn1nc(-c2ccc(Cl)cc2)nc2c(=O)n(C)c(=O)nc1-2,99.8,0,-,0,0
NC(=O)[C@@H]1CCCN1Cc1nc(-c2cccs2)no1,-,-,-,-,0
Cc1ccc(NC(=O)CCn2nnc3ccccc32)cc1,-,-,-,-,0
COc1ccc(-c2nc(CSCC(=O)N3CCc4ccccc43)c(C)o2)cc1OC,0,0,-,0,0
Cc1cc(=O)oc2cc(OCC(=O)OCC(=O)NCCc3ccccc3)ccc12,-,-,-,-,9.2
SMILES,Yeast growth inh,Yeast lifespan up,Phagocytosis inh,Measles CPE,RAM network inh
CCOc1ccc(-c2[nH]ncc2-c2ccc(OC)c(OC)c2)c(O)c1,0,0,0,0,0
O=c1c2ccccc2nc(-c2ccccc2)n1CCCN1CCOCC1,0,0,0,25,0
Clc1ccc2nc(N3CCNCC3)nc(-c3ccccc3)c2c1,0,0,0,0,0
COc1ccc(OC)c(CN2C(=O)c3ccccc3C2C(=O)NCc2cccnc2)c1 (stereo not given),0,0,0,0,0
Cc1c(NC(=O)CCCCCN2C(=O)c3ccccc3C2=O)c(=O)n(-c2ccccc2)n1C,0,0,0,0,0
Cc1sc2ncn(C(C)C(=O)OC3CCCCC3)c(=O)c2c1C (stereo not given),0,27,0,0,0
